Experiment [1] concerns Mus musculus. Nature of the experiment: Antinociceptive activity in Kun Ming mouse assessed as inhibition of formalin-induced pain response during phase 2 measured as licking and biting time at 80 mg/kg, ip preincubated with compound for 15 mins followed by formalin injection measured after 15 to 45 mins. In kind it is functional. Put shortly:
(§1)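 Formalin injected intraplantar into the mouse hind paw. Licking/biting time scored in phase I (0–5 min) and phase II (15–45 min) after 80 mg/kg test dose. At least ten animals per group; mean ± SEM; two-way ANOVA with Newman-Keuls test against vehicle and formalin-alone groups.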

The test system of experiment [2] is Mus musculus. Nature of the experiment: Antinociceptive activity in Kun Ming mouse assessed as inhibition of formalin-induced pain response during phase 1 measured as licking and biting time at 80 mg/kg, ip preincubated with compound for 15 mins followed by formalin injection measured up to 5 mins. In kind it is functional. The method in brief: as §1
In experiment [3] the target is Sigma non-opioid intracellular receptor 1 (Cavia porcellus, UniProt Q60492). Put plainly: Displacement of [3H]-(+)-pentazocine from sigma1 receptor in guinea pig brain membrane after 180 mins by liquid scintillation counter. The class given is cell membranes.
Sequence of Sigma non-opioid intracellular receptor 1 (Q60492 whole entry): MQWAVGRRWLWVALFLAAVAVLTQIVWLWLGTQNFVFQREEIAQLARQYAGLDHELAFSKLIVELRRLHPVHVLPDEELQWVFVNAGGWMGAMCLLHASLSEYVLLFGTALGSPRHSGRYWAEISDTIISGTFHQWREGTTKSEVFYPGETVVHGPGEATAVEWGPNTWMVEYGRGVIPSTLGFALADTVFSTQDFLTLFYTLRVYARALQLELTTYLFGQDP

Turning to `Cc1cc(OCCN2CCOCC2)nn1-c1ccc2ccccc2c1`, the Time in experiment [1] is 55.4 s; in experiment [2], 16.8 s.

Usually Ki stands for a dissociation constant, usually derived from enzyme kinetics or from competition with a known ligand. Low readings indicate higher affinity, high ones lower affinity. `CC1CCN(CCCOc2nc(-c3ccc(Cl)cc3)nc3c2CCC3)CC1` returned an inhibitory constant (Ki) in experiment [3] of 21.1 nM.

Take `CN(C)CCCOc1nc(-c2ccccc2)nc2c1CCCC2`: the inhibition constant (Ki) in experiment [3] came to 138 nM. Compared with the last compound, the Ki is about 6.5-fold higher.

These data come from ChEMBL document CHEMBL3785068, “Synthesis and biological evaluation of novel 6,7-dihydro-5H-cyclopenta[d]pyrimidine and 5,6,7,8-tetrahydroquinazoline derivatives as sigma-1 (σ1) receptor antagonists for the treatment of pain” (Bioorg Med Chem Lett, 2016).
